In ChEMBL document CHEMBL4371041, “Synthesis and evaluation of thieno[3,2-d]pyrimidine derivatives as novel FMS inhibitors” (Bioorg Med Chem Lett, 2019):
pIC50: −log10 of the molar value.

Tests used:
NFS-60 = test: Growth inhibition of mouse NFS60 cells after 72 hrs by CellTiter96 AQueous one solution cell proliferation assay; type: functional; settings: NFS-60, 72 h
[1] = Stability in human hepatocytes assessed as parent compound remaining measured after 60 mins; type: ADME, cell-based, Hepatocyte; settings: read-out: Stability
[2] = AUC (0 to 7 hrs) in CD-1 mouse at 3 mg/kg, iv; type: ADME, organism-based; parameters: dose 3 mg/kg, time < 7 hr, route intravenous; settings: in vivo
[3] = Cmax in CD-1 mouse at 3 mg/kg, iv; type: ADME, organism-based; parameters: dose 3 mg/kg, route intravenous; settings: in vivo
[4] = Clearance in CD-1 mouse at 3 mg/kg, iv; type: ADME, organism-based; settings: in vivo
[5] = Cmax in CD-1 mouse at 10 mg/kg, po; type: ADME, organism-based; parameters: dose 10 mg/kg, route oral; settings: in vivo
[6] = Volume of distribution in CD-1 mouse at 3 mg/kg, iv; type: ADME, organism-based; settings: in vivo
[7] = AUC (0 to 7 hrs) in CD-1 mouse at 10 mg/kg, po; type: ADME, organism-based; parameters: time < 7 hr, dose 10 mg/kg, route oral; settings: in vivo
[8] = Tmax in CD-1 mouse at 10 mg/kg, po; type: ADME, organism-based; settings: in vivo
[9] = Oral bioavailability in CD-1 mouse at 10 mg/kg; type: ADME, organism-based; settings: in vivo
[10] = Half life in CD-1 mouse at 3 mg/kg, iv; type: ADME, organism-based; settings: in vivo
[11] = Half life in CD-1 mouse at 10 mg/kg, po; type: ADME, organism-based; settings: in vivo
Cytochrome P450 3A4 = Cytochrome P450 3A4 (Homo sapiens, UniProt P08684); test: Inhibition of CYP3A4 in human liver microsomes by LC-MS/MS analysis; type: ADME
In short: (§1)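 Reversible CYP inhibition measured in human liver microsomes; metabolite formation quantified by LC/MS/MS.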

Cytochrome P450 1A2 = Cytochrome P450 1A2 (Homo sapiens, UniProt P05177); test: Inhibition of CYP1A2 in human liver microsomes by LC-MS/MS analysis; type: ADME; in short: as §1
Cytochrome P450 2D6 = Cytochrome P450 2D6 (Homo sapiens, UniProt P10635); test: Inhibition of CYP2D6 in human liver microsomes by LC-MS/MS analysis; type: ADME; in short: as §1
Cytochrome P450 2C9 = Cytochrome P450 2C9 (Homo sapiens, UniProt P11712); test: Inhibition of CYP2C9 in human liver microsomes by LC-MS/MS analysis; type: ADME; in short: as §1
Cytochrome P450 2C19 = Cytochrome P450 2C19 (Homo sapiens, UniProt P33261); test: Inhibition of CYP2C19 in human liver microsomes by LC-MS/MS analysis; type: ADME; in short: as §1
Chain of Cytochrome P450 2C19 (P33261 whole entry): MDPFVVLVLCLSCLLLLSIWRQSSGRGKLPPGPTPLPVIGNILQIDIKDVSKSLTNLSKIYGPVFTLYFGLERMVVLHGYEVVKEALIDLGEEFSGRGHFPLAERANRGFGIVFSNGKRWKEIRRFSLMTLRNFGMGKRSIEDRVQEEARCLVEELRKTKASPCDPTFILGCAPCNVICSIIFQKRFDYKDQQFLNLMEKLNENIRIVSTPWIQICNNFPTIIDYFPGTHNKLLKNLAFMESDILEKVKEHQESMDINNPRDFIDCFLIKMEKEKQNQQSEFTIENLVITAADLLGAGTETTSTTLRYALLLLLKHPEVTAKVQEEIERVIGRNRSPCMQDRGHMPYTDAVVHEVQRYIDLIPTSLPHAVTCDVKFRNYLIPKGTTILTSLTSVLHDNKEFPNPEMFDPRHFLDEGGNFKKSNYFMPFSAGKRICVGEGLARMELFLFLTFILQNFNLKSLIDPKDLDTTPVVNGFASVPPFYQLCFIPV

Chain of Cytochrome P450 3A4 (P08684 whole entry): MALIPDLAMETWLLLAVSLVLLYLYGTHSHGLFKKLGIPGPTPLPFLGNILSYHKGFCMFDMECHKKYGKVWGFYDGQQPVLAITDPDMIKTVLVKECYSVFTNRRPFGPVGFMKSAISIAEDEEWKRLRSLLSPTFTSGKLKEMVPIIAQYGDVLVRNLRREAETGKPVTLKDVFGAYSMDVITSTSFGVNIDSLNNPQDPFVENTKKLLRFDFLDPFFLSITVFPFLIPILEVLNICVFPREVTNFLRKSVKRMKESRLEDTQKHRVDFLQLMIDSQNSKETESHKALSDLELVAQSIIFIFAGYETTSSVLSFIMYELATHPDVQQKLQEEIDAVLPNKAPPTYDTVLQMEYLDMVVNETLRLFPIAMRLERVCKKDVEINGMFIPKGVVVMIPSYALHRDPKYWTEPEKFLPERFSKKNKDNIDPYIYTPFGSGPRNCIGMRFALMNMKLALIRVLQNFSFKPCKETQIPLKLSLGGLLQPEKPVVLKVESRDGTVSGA
Chain of Cytochrome P450 2D6 (P10635 whole entry): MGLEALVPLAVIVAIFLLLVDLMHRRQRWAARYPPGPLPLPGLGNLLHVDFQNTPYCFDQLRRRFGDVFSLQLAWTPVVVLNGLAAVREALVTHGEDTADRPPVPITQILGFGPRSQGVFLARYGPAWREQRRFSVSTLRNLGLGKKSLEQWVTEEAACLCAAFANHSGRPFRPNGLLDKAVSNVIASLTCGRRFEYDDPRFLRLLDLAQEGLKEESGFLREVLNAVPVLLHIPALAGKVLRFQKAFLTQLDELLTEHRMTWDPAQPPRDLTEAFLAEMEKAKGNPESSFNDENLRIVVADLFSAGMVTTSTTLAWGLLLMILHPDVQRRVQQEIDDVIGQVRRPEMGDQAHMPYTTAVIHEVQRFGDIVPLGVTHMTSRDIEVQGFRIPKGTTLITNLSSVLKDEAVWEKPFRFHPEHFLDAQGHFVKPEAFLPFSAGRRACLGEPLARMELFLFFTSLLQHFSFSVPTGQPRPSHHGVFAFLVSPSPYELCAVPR
Chain of Cytochrome P450 2C9 (P11712 whole entry): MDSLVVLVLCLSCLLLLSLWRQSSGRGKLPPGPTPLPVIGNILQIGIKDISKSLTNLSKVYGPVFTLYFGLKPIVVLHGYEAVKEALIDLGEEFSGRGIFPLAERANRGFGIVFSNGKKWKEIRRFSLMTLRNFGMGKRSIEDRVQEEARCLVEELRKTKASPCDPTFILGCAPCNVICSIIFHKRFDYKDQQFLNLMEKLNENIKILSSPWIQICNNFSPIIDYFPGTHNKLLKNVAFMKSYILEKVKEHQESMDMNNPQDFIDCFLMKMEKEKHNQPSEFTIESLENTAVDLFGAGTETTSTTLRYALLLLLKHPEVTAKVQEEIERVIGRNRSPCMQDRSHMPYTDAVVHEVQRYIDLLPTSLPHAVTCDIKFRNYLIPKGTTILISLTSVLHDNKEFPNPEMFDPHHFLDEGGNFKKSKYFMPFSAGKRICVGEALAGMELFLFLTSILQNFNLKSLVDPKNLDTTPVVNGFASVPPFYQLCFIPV
Chain of Cytochrome P450 1A2 (P05177 whole entry): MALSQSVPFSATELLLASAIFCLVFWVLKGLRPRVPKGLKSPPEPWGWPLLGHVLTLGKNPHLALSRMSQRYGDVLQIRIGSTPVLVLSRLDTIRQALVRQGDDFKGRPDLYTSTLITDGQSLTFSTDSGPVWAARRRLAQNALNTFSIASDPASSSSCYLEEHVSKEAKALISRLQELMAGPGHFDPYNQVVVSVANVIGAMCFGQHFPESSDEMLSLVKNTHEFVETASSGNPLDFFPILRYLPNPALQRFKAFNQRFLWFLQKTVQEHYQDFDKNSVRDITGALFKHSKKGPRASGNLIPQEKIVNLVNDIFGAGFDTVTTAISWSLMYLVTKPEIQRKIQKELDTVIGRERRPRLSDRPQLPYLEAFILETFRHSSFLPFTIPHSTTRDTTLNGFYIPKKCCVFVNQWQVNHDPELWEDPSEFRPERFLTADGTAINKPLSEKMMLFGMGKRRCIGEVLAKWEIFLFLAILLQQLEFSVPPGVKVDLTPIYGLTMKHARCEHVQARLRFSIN

CCn1nc(Cn2nc(Br)c3c(NC(=O)c4csc5c(N)ncnc45)cccc32)cc1C(C)C
GI50 (NFS-60): 62 nM

Cc1cccc(Cn2nc(Cl)c3c(NC(=O)c4csc5c(N)ncnc45)cccc32)n1
GI50 (NFS-60): 8 nM | remaining at 1 h [1]: 66%

Nc1ncnc2c(C(=O)Nc3cccc4c3c(Br)nn4Cc3ccncc3)csc12
GI50 (NFS-60): 135 nM

Nc1ncnc2c(C(=O)Nc3cccc4c3c(Br)nn4Cc3cccc(Br)n3)csc12
GI50 (NFS-60): 243 nM

Nc1ncnc2c(C(=O)Nc3cccc4c3c(Br)nn4Cc3ccccc3)csc12
GI50 (NFS-60): 1000 nM

CCc1nn(Cc2cccc(C)n2)c2cccc(NC(=O)c3csc4c(N)ncnc34)c12
GI50 (NFS-60): > 10000 nM

COc1ccc(Cn2nc(Br)c3c(NC(=O)c4csc5c(N)ncnc45)cccc32)cc1
GI50 (NFS-60): 2390 nM

Nc1ncnc2c(C(=O)Nc3cccc4c3c(Br)nn4Cc3cccc(F)n3)csc12
GI50 (NFS-60): 233 nM

COc1cccc(Cn2nc(Br)c3c(NC(=O)c4csc5c(N)ncnc45)cccc32)n1
GI50 (NFS-60): 34 nM

COc1ccc(COc2ccc(Cc3cnc(N)nc3N)cc2OC)cc1 [GW632580X]
GI50 (NFS-60): 94 nM

C#CCn1nc(Br)c2c(NC(=O)c3csc4c(N)ncnc34)cccc21
GI50 (NFS-60): > 10000 nM

Cc1cccc(Cn2nc(Br)c3c(NC(=O)c4csc5c(N)ncnc45)cccc32)n1
AUC(0-t) at 7 h [2]: 5760 ng·h/mL | Cmax [3]: 2400 ng/mL | clearance [4]: 6.67 mL/min/kg | GI50 (NFS-60): 27.5 to 28 nM | Cmax [5]: 1620 ng/mL | Vd [6]: 1.4 L/kg | AUC(0-t) at 7 h [7]: 6060 ng·h/mL | Tmax [8]: 1 h | bioavailability [9]: 37% | half-life [10]: 2.6 h | half-life [11]: 3.9 h

Nc1ncnc2c(C(=O)Nc3cccc4c3c(Br)nn4Cc3ccccn3)csc12
GI50 (NFS-60): 2500 nM

C=Cc1nn(Cc2cccc(C)n2)c2cccc(NC(=O)c3csc4c(N)ncnc34)c12
GI50 (NFS-60): 4460 nM

Nc1ncnc2c(C(=O)Nc3cccc4c3c(Br)nn4CC3CCCCC3)csc12
GI50 (NFS-60): 254 nM

Cc1cccc(Cn2nc(I)c3c(NC(=O)c4csc5c(N)ncnc45)cccc32)n1
GI50 (NFS-60): 30 nM

Nc1ncnc2c(C(=O)Nc3cccc4c3c(Br)nn4Cc3cccnc3)csc12
pIC50 (Cytochrome P450 3A4): 6.51 | GI50 (NFS-60): 77 nM | pIC50 (Cytochrome P450 1A2): > 6.60 | pIC50 (Cytochrome P450 2D6): < 4.70 | pIC50 (Cytochrome P450 2C9): 5.86 | pIC50 (Cytochrome P450 2C19): 5.69
